Experimental data reported in ChEMBL document CHEMBL3352424, “Synthesis, biological evaluation and 3D-QSAR study of hydrazide, semicarbazide and thiosemicarbazide derivatives of 4-(adamantan-1-yl)quinoline as anti-tuberculosis agents” (Eur J Med Chem, 2014).
pIC50: −log10 of the molar value. Values after ≈ are worked out from the molar mass of the structure shown.

Tests used:
[1] = tested on: Mycobacterium tuberculosis; experiment: Antitubercular activity against Mycobacterium tuberculosis H37Rv strain; assay type: functional
[2] = tested on: L929; experiment: Cytotoxicity against mouse L929 cells assessed as reduction in cell viability up to 200 ug/ml after 5 days by MTT assay; assay type: cell-based; conditions: l929, 120 h
Outline: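 MTT viability assay in mouse fibroblasts, run on compounds active against TB, with 200 µg/mL as the highest test concentration.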

[3] = tested on: Mycobacterium tuberculosis; experiment: Antitubercular activity against Mycobacterium tuberculosis H37Rv strain by BACTEC 460 radiometric assay; assay type: functional, organism-based
[4] = tested on: Mycobacterium tuberculosis; experiment: Antitubercular activity against Mycobacterium tuberculosis H37Rv strain at 6.25 ug/ml by microplate alamar blue assay; assay type: functional
[5] = tested on: Mycobacterium tuberculosis; experiment: Antitubercular activity against Mycobacterium tuberculosis H37Rv strain at 1.56 ug/ml by microplate alamar blue assay; assay type: functional

| Compound | MIC99 [1] | Activity [2] | MIC90 [3] | inhibition at 6.25 µg/mL [4] | pIC50 [3] | inhibition at 1.56 µg/mL [5] |
| --- | --- | --- | --- | --- | --- | --- |
| NNC(=O)c1cc(C23CC4CC(CC(C4)C2)C3)c2ccccc2n1 | 3.12 µg/mL (≈ 9.72 µM) | Non-toxic |  |  |  |  |
| O=C(NNC(=O)c1ccco1)c1cc(C23CC4CC(CC(C4)C2)C3)c2ccccc2n1 |  | Non-toxic | 6.25 µg/mL (≈ 15 µM) | 0% |  |  |
| O=C(NNC(=O)c1cccs1)c1cc(C23CC4CC(CC(C4)C2)C3)c2ccccc2n1 |  | Non-toxic | 6.25 µg/mL (≈ 14.5 µM) | 9% | 3.83 |  |
| O=C(NNC(=O)c1cc(C23CC4CC(CC(C4)C2)C3)c2ccccc2n1)NC12CC3CC(CC(C3)C1)C2 |  | Non-toxic | 6.25 µg/mL (≈ 12.5 µM) | 34% | 4.61 |  |
| O=C(NNC(=S)Nc1ccc([N+](=O)[O-])cc1)c1cc(C23CC4CC(CC(C4)C2)C3)c2ccccc2n1 |  | Non-toxic | 6.25 µg/mL (≈ 12.5 µM) | 94% | 6.10 |  |
| O=C(NNC(=O)c1cc(C23CC4CC(CC(C4)C2)C3)c2ccccc2n1)Nc1ccc(OC(F)(F)F)cc1 |  | Non-toxic | 3.12 µg/mL (≈ 5.96 µM) | 99% | 6.37 | 50% |
| CCCCCCNC(=O)NNC(=O)c1cc(C23CC4CC(CC(C4)C2)C3)c2ccccc2n1 |  | Non-toxic | 6.25 µg/mL (≈ 13.9 µM) | 47% | 4.80 |  |
| CCCCOc1ccc(NC(=O)NNC(=O)c2cc(C34CC5CC(CC(C5)C3)C4)c3ccccc3n2)cc1 |  | Non-toxic | 6.25 µg/mL (≈ 12.2 µM) | 61% | 5.11 |  |
| O=C(NNC(=S)Nc1cc(Cl)ccc1Cl)c1cc(C23CC4CC(CC(C4)C2)C3)c2ccccc2n1 |  | Non-toxic | 6.25 µg/mL (≈ 11.9 µM) | 43% | 4.80 |  |
| COc1ccc(NC(=O)NNC(=O)c2cc(C34CC5CC(CC(C5)C3)C4)c3ccccc3n2)cc1 |  | Non-toxic | 6.25 µg/mL (≈ 13.3 µM) | 78% | 5.43 |  |
| O=C(NNC(=O)N1CCOCC1)c1cc(C23CC4CC(CC(C4)C2)C3)c2ccccc2n1 |  | Non-toxic | 6.25 µg/mL (≈ 14.4 µM) | 3% | 3.33 |  |
| O=C(NNC(=S)Nc1ccccc1)c1cc(C23CC4CC(CC(C4)C2)C3)c2ccccc2n1 |  | Non-toxic | 6.25 µg/mL (≈ 13.7 µM) | 12% | 4.00 |  |
| Cc1cccc(C)c1NC(=S)NNC(=O)c1cc(C23CC4CC(CC(C4)C2)C3)c2ccccc2n1 |  | Non-toxic | 6.25 µg/mL (≈ 12.9 µM) | 51% | 4.91 |  |
| COc1ccc(C)cc1NC(=S)NNC(=O)c1cc(C23CC4CC(CC(C4)C2)C3)c2ccccc2n1 |  | Non-toxic | 6.25 µg/mL (≈ 12.5 µM) | 12% | 4.04 |  |
| CC(=O)NNC(=O)c1cc(C23CC4CC(CC(C4)C2)C3)c2ccccc2n1 |  | Non-toxic | 6.25 µg/mL (≈ 17.2 µM) | 5% | 3.49 |  |
| C=CCNC(=S)NNC(=O)c1cc(C23CC4CC(CC(C4)C2)C3)c2ccccc2n1 |  | Non-toxic | 6.25 µg/mL (≈ 14.9 µM) | 77% | 5.39 |  |
